Reference: ChEMBL document CHEMBL4184325, “Discovery of 4,7-Diamino-5-(4-phenoxyphenyl)-6-methylene-pyrimido[5,4- b]pyrrolizines as Novel Bruton's Tyrosine Kinase Inhibitors” (J Med Chem, 2018)

Experiments:
[1] = molecular target: T1, Tyrosine-protein kinase ITK/TSK (Homo sapiens, UniProt Q08881); test: Inhibition of recombinant human ITK using Poly(Glu, Tyr) 4:1 as substrate after 1 hr by ELISA
T1 sequence (Q08881 whole entry): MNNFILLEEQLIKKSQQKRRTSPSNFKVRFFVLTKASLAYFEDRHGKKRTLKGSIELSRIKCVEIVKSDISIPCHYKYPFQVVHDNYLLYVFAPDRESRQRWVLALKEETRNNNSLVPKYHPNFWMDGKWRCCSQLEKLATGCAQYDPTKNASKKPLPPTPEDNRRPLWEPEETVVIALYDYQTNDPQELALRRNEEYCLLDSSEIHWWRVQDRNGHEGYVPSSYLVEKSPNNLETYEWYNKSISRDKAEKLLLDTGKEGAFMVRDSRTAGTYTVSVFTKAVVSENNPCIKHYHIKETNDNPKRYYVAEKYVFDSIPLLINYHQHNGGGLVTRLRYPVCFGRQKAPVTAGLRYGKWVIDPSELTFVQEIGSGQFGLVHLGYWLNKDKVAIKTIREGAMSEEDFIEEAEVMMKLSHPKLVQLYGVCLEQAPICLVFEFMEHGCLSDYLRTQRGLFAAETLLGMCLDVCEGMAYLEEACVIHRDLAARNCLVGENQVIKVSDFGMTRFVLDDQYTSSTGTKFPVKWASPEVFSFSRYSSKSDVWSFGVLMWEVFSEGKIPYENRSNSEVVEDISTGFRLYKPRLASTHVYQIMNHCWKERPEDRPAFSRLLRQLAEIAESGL
Outline: (§1)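 Kinase activity was measured by ELISA on wells precoated with 20 µg/mL poly(Glu,Tyr) 4:1. Enzyme was incubated with compound in 50 mM HEPES pH 7.4, 20 mM MgCl2, 0.1 mM MnCl2, 0.2 mM Na3VO4, 1 mM DTT with 5 µM ATP at 37 °C for 1 h. Phosphotyrosine was detected with PY99 antibody, HRP secondary and OPD, read at A492. IC50 is the mean of duplicates.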

[2] = molecular target: Tyrosine-protein kinase Blk (Homo sapiens, UniProt P51451); test: Inhibition of recombinant human BLK using Poly(Glu, Tyr) 4:1 as substrate after 1 hr by ELISA
Tyrosine-protein kinase Blk, sequence (P51451 whole entry): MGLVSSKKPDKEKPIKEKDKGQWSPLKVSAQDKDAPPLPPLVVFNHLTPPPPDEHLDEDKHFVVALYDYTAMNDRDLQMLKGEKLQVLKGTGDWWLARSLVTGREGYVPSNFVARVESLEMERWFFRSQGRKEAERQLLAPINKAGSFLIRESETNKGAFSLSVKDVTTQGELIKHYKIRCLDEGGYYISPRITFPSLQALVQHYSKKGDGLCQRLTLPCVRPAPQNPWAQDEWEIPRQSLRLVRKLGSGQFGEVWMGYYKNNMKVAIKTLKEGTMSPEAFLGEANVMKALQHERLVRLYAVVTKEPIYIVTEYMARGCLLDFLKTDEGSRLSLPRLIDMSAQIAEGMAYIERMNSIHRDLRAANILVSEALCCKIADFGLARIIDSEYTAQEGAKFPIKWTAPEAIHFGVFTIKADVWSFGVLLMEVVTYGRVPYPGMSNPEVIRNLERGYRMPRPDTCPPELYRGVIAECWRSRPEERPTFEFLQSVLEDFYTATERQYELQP
Outline: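 Purchased active kinase incubated with compound on wells precoated with 20 µg/mL poly(Glu,Tyr) 4:1, in 50 mM HEPES pH 7.4, 20 mM MgCl2, 0.1 mM MnCl2, 0.2 mM Na3VO4, 1 mM DTT, 5 µM ATP, 37 °C, 1 h. Phosphotyrosine detected with PY99 antibody, HRP secondary, OPD, A492. IC50 as mean of duplicates.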

[3] = system: Mus musculus; test: Toxicity in CB17 SCID nude mouse xenografted with human TMD8 cells assessed as change in body weight at 5 mg/kg, po qd administered for 13 consecutive days measured during compound dosing; type: organism-based; details: in vivo
Outline: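 Female CB-17 SCID mice, 4-5 weeks old, were inoculated subcutaneously in the right axilla with about 2×10^6 TMD8 cells. At ~100-200 mm³ they were randomized (n = 6/group) and dosed orally once daily: vehicle for 13 days, 5 mg/kg/day for 13 days, 15 mg/kg/day for 17 days.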

[4] = system: Ramos; test: Antiproliferative activity against human Ramos cells after 72 hrs by MTT assay; type: functional, cell-based
Outline: (§2)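 Cells grown in RPMI-1640 with FBS at 37 °C, 5% CO2. Seeded and grown 2 h, then treated with various concentrations in PBS solution, each in triplicate, and cultured a further 72 h. Viability read by MTT. IC50 from the Logit method, given as mean ± SD of three independent determinations.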

[5] = molecular target: Epidermal growth factor receptor (Homo sapiens, UniProt P00533); test: Inhibition of recombinant human EGFR using Poly(Glu, Tyr) 4:1 as substrate after 1 hr by ELISA; outline: as §1
Epidermal growth factor receptor, sequence (P00533 whole entry): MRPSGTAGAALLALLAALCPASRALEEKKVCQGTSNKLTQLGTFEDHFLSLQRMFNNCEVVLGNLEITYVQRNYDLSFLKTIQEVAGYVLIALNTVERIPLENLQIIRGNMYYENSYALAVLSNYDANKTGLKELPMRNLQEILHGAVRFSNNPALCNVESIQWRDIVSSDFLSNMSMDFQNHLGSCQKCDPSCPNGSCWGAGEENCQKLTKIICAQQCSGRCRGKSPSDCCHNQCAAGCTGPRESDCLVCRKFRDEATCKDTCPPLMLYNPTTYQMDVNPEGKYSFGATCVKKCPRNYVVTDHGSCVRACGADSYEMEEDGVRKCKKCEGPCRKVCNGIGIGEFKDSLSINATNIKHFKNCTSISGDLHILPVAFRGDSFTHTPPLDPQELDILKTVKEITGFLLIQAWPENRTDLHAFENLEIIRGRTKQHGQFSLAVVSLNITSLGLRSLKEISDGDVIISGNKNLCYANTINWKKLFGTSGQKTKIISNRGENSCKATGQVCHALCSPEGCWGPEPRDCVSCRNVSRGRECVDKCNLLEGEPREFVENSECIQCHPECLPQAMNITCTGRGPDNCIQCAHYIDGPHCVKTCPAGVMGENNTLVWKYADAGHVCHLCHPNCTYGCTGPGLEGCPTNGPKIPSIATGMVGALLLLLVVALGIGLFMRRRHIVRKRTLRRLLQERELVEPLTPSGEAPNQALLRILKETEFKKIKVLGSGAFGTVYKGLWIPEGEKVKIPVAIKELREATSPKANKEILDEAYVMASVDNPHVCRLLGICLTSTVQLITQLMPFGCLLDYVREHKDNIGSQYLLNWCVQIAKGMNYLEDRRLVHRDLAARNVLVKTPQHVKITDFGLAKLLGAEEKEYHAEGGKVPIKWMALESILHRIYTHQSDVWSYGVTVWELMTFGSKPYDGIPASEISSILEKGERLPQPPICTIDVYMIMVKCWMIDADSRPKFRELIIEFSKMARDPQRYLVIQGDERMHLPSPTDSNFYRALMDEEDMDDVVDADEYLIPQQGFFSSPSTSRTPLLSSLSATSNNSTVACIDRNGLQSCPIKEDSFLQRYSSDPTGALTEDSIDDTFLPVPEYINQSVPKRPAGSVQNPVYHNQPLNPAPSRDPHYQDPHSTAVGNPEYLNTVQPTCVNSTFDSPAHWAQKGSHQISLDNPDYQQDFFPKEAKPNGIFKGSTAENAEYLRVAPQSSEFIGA

[6] = Drug metabolism in mouse liver microsomes assessed as N-((S)-4-amino-6-methylene-5-(4-phenoxyphenyl)-7,8-dihydro-6H-pyrimido[5,4-b]pyrrolizin-7-yl)-2,3-dihydroxypropanamide formation after 3 hrs; type: ADME, microsome
[7] = Drug metabolism in rat liver microsomes assessed as (S)-4-(4-(4,7-diamino-6-methylene-7,8-dihydro-6H-pyrimido[5,4-b]pyrrolizin-5-yl)phenoxy)phenol formation after 3 hrs; type: ADME, microsome
[8] = molecular target: Macrophage colony-stimulating factor 1 receptor (Homo sapiens, UniProt P07333); test: Inhibition of recombinant human CSF1R using Poly(Glu, Tyr) 4:1 as substrate after 1 hr by ELISA; outline: as §1
Macrophage colony-stimulating factor 1 receptor, sequence (P07333 whole entry): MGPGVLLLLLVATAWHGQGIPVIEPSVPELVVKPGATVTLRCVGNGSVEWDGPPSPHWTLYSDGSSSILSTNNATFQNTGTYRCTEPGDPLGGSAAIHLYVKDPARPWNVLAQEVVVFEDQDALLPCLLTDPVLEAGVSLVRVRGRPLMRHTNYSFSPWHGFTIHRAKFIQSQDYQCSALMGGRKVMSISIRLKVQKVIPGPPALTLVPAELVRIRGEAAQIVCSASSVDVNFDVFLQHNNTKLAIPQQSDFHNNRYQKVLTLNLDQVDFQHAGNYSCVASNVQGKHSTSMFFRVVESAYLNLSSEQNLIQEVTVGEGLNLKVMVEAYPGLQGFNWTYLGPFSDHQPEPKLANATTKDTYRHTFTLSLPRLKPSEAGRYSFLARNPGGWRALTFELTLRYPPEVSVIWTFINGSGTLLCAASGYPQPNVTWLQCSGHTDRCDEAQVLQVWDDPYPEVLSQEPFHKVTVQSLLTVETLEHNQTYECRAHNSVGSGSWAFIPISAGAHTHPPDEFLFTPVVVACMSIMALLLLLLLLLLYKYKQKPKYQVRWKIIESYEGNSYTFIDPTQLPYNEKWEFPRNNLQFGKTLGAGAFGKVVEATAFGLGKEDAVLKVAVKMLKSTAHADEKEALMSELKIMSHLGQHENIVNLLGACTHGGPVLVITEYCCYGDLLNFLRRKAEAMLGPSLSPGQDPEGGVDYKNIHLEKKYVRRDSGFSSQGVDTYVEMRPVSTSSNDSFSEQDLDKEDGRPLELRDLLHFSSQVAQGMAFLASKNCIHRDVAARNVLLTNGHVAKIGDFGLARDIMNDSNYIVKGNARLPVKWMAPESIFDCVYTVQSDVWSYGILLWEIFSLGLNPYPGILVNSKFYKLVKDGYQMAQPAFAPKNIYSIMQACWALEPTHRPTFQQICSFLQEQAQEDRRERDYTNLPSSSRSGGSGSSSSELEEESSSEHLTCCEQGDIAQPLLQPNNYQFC

[9] = system: TMD8; test: Cell cycle arrest in human TMD8 cells assessed as accumulation at G2 phase at 10 nM after 48 hrs by propidium iodide staining-based flow cytometric method (reference value: 14.53%); type: functional
Outline: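 TMD8 cells in RPMI-1640 with FBS, 37 °C, 5% CO2, treated at indicated concentrations for 48 h; permeabilized cells stained with propidium iodide and analysed by flow cytometry for cell-cycle phase distribution. Three independent experiments, mean ± SD.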

[10] = Drug metabolism in human liver microsomes assessed as N-((S)-4-amino-6-methylene-5-(4-phenoxyphenyl)-7,8-dihydro-6H-pyrimido[5,4-b]pyrrolizin-7-yl)-2,3-dihydroxypropanamide formation after 3 hrs; type: ADME, microsome
[11] = system: TMD8; test: Cell cycle arrest in human TMD8 cells assessed as accumulation at S phase at 10 nM after 48 hrs by propidium iodide staining-based flow cytometric method (reference value: 34.15%); type: functional
[12] = molecular target: Ephrin type-A receptor 2 (Homo sapiens, UniProt P29317); test: Inhibition of recombinant human EPHA2 using Poly(Glu, Tyr) 4:1 as substrate after 1 hr by ELISA
Ephrin type-A receptor 2, sequence (P29317 whole entry): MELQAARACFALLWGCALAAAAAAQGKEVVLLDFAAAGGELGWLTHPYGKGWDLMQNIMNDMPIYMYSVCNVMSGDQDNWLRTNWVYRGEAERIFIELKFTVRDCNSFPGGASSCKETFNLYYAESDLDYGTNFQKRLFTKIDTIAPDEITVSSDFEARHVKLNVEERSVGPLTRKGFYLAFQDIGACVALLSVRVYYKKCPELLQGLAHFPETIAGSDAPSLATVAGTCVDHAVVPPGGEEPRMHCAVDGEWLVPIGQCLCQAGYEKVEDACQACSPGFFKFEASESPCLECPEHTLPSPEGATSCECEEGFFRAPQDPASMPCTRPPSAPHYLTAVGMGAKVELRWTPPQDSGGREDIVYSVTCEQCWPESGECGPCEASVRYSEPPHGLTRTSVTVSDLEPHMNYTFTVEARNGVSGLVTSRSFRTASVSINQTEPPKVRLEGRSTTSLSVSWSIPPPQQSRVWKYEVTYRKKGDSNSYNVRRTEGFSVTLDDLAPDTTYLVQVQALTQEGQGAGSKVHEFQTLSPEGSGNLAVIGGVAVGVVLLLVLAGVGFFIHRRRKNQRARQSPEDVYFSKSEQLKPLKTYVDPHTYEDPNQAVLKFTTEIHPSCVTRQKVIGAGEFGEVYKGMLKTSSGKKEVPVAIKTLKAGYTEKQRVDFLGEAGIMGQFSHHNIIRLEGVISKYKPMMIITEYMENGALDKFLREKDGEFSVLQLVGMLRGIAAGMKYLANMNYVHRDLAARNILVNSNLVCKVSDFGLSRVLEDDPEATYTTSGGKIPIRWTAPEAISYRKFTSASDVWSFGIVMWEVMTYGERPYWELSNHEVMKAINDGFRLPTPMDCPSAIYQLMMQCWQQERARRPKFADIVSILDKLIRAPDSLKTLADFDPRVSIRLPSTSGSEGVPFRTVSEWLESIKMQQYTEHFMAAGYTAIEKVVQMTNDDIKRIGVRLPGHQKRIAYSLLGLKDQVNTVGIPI

[13] = Drug metabolism in rat liver microsomes assessed as (S)-N-(4-amino-5-(4-(4-hydroxyphenoxy)phenyl)-6-methylene-7,8-dihydro-6H-pyrimido[5,4-b]pyrrolizin-7-yl)acrylamide formation after 3 hrs; type: ADME, microsome
[14] = system: TMD8; test: Induction of apoptosis in human TMD8 cells after 72 hrs by Annexin-FITC/propidium iodide staining-based flow cytometric method; type: functional, cell-based
[15] = Drug metabolism in rat liver microsomes assessed as (S,E)-N-(4-amino-6-methylene-5-(4-phenoxyphenyl)-7,8-dihydro-6H-pyrimido[5,4-b]pyrrolizin-7-yl)-3-hydroxyacrylamide formation after 3 hrs; type: ADME, microsome
[16] = Cmax in rat at 3 mg/kg, po; type: ADME, organism-based; parameters: dose 3 mg/kg, route oral; details: in vivo
Outline: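 Rats dosed orally at 3 mg/kg; vehicle DMSO, Tween 80, normal saline; values are the average of three determinations.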

[17] = system: TMD8; test: Induction of apoptosis in human TMD8 cells assessed as late apoptotic cells at 10 nM after 72 hrs by Annexin-FITC/propidium iodide staining-based flow cytometric method (reference value: 3.2%); type: functional
[18] = Drug metabolism in rat liver microsomes assessed as (S)-N-(4-amino-5-(4-hydroxyphenyl)-6-methylene-7,8-dihydro-6H-pyrimido[5,4-b]pyrrolizin-7-yl)acrylamide formation after 3 hrs; type: ADME, microsome
[19] = Drug metabolism in mouse liver microsomes assessed as (S)-4-(4-(4,7-diamino-6-methylene-7,8-dihydro-6H-pyrimido[5,4-b]pyrrolizin-5-yl)phenoxy)phenol formation after 3 hrs; type: ADME, microsome
[20] = system: TMD8; test: Cell cycle arrest in human TMD8 cells assessed as accumulation at G1 phase at 10 nM after 48 hrs by propidium iodide staining-based flow cytometric method (reference value: 51.33%); type: functional
[21] = system: TMD8; test: Antiproliferative activity against human TMD8 cells after 72 hrs by MTT assay; type: functional, cell-based; details: TMD8, 72 h; outline: as §2

IC50 [1]: 0.0151 µM
IC50 [2]: 0.0002 µM
IC50 [4]: 5.03 µM
IC50 [5]: 0.0013 µM
Drug metabolism [6]: Metabolite_Detected
Drug metabolism [7]: Metabolite_Detected
IC50 [8]: > 1 µM
Drug metabolism [10]: Metabolite_Detected
IC50 [12]: > 1 µM
Drug metabolism [13]: Metabolite_Detected
Drug metabolism [15]: Metabolite_Detected
Cmax [16]: 223 ng/mL
Drug metabolism [18]: Metabolite_Detected
Drug metabolism [19]: Metabolite_Detected
Compound: C=CC(=O)N[C@@H]1Cn2c(c(-c3ccc(Oc4ccccc4)cc3)c3c(N)ncnc32)C1=C
Activity [3]: Non-Toxic
Activity [9]: 11.12%
Activity [11]: 12.56%
Activity [14]: Dose-dependent effect
Activity [17]: 12.5%
Activity [20]: 76.32%
IC50 [21]: 0.016 µM
